Assay results from ChEMBL document CHEMBL5236607, “Membrane-Active Cyclic Amphiphilic Peptides: Broad-Spectrum Antibacterial Activity Alone and in Combination with Antibiotics” (J Med Chem, 2022).
Peptide text beside a SMILES is read from it.

Key:
Type in all cases: functional
[1] = tested on: Staphylococcus aureus; test: Synergistic antibacterial activity against methicillin resistant Staphylococcus aureus ATCC BAA-1556 incubated for 24 hrs in presence of tetracycline by checkerboard assay
Summary of the method: (§1)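 Checkerboard assay. Inoculum from an LB overnight culture at 0.5 McFarland, diluted 1/150 in MH media. […] Incubated 37 °C for 24 h. FICI = MIC combination/MIC alone summed over both agents. Triplicate.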

[2] = tested on: Escherichia coli; test: Synergistic antibacterial activity against Escherichia coli ATCC 25922 incubated for 24 hrs in presence of tetracycline by checkerboard assay
Summary of the method: (§2)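 Checkerboard assay in MH broth. Inoculum from an LB overnight culture set to 0.5 McFarland and diluted 1/150. […] Each agent was also titrated alone. Incubation 24 h at 37 °C. FIC = combination MIC/individual MIC; FICI = sum of the FICs. Triplicate.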

[3] = tested on: Pseudomonas aeruginosa; test: Synergistic antibacterial activity against Pseudomonas aeruginosa ATCC […] incubated for 24 hrs in presence of levofloxacin by checkerboard assay
[4] = tested on: Pseudomonas aeruginosa; test: Synergistic antibacterial activity against Pseudomonas aeruginosa ATCC […] incubated for 24 hrs in presence of Ciprofloxacin by checkerboard assay
[5] = tested on: Pseudomonas aeruginosa; test: Synergistic antibacterial activity against Pseudomonas aeruginosa ATCC […] incubated for 24 hrs in presence of meropenem by checkerboard assay
[6] = tested on: Pseudomonas aeruginosa; test: Synergistic antibacterial activity against Pseudomonas aeruginosa ATCC […] assessed as fractional inhibitory concentration incubated for 24 hrs in presence of tetracycline by checkerboard assay
[7] = tested on: Klebsiella pneumoniae; test: Synergistic antibacterial activity against Klebsiella pneumoniae ATCC BAA-1705 assessed as fractional inhibitory concentration index incubated for 24 hrs in presence of tobramycin by checkerboard assay; summary of the method: as §2
[8] = tested on: Staphylococcus aureus; test: Synergistic antibacterial activity against methicillin resistant Staphylococcus aureus ATCC BAA-1556 assessed as fractional inhibitory concentration index incubated for 24 hrs in presence of clindamycin by checkerboard assay; summary of the method: as §1
[9] = tested on: Pseudomonas aeruginosa; test: Synergistic antibacterial activity against Pseudomonas aeruginosa ATCC […] assessed as fractional inhibitory concentration index incubated for 24 hrs in presence of clindamycin by checkerboard assay; summary of the method: as §1
[10] = tested on: Escherichia coli; test: Synergistic antibacterial activity against Escherichia coli ATCC 25922 assessed as fractional inhibitory concentration index incubated for 24 hrs in presence of clindamycin by checkerboard assay; summary of the method: as §2
[11] = tested on: Klebsiella pneumoniae; test: Synergistic antibacterial activity against Klebsiella pneumoniae ATCC BAA-1705 fractional inhibitory concentration index incubated for 24 hrs in presence of clindamycin by checkerboard assay; summary of the method: as §2
[12] = tested on: Pseudomonas aeruginosa; test: Synergistic antibacterial activity against Pseudomonas aeruginosa ATCC […] fractional inhibitory concentration index incubated for 24 hrs in presence of kanamycin by checkerboard assay
[13] = tested on: Escherichia coli; test: Synergistic antibacterial activity against Escherichia coli ATCC 25922 fractional inhibitory concentration index incubated for 24 hrs in presence of kanamycin by checkerboard assay; summary of the method: as §2
[14] = tested on: Klebsiella pneumoniae; test: Synergistic antibacterial activity against Klebsiella pneumoniae ATCC BAA-1705 fractional inhibitory concentration index incubated for 24 hrs in presence of kanamycin by checkerboard assay; summary of the method: as §2
[15] = tested on: Klebsiella pneumoniae; test: Synergistic antibacterial activity against Klebsiella pneumoniae ATCC BAA-1705 fractional inhibitory concentration index incubated for 24 hrs in presence of levofloxacin by checkerboard assay; summary of the method: as §2
[16] = tested on: Klebsiella pneumoniae; test: Synergistic antibacterial activity against Klebsiella pneumoniae ATCC BAA-1705 fractional inhibitory concentration index incubated for 24 hrs in presence of polymyxin B by checkerboard assay
[17] = tested on: Pseudomonas aeruginosa; test: Synergistic antibacterial activity against Pseudomonas aeruginosa ATCC […] fractional inhibitory concentration index incubated for 24 hrs in presence of metronidazole by checkerboard assay
[18] = tested on: Klebsiella pneumoniae; test: Synergistic antibacterial activity against Klebsiella pneumoniae ATCC BAA-1705 fractional inhibitory concentration index incubated for 24 hrs in presence of metronidazole by checkerboard assay
[19] = tested on: Pseudomonas aeruginosa; test: Synergistic antibacterial activity against Pseudomonas aeruginosa ATCC […] fractional inhibitory concentration index incubated for 24 hrs in presence of meropenem by checkerboard assay
[20] = tested on: Pseudomonas aeruginosa; test: Synergistic antibacterial activity against Pseudomonas aeruginosa ATCC […] fractional inhibitory concentration index incubated for 24 hrs in presence of vancomycin by checkerboard assay
[21] = tested on: Escherichia coli; test: Synergistic antibacterial activity against Escherichia coli ATCC 25922 fractional inhibitory concentration index incubated for 24 hrs in presence of vancomycin by checkerboard assay; summary of the method: as §1
[22] = tested on: Klebsiella pneumoniae; test: Synergistic antibacterial activity against Klebsiella pneumoniae ATCC BAA-1705 fractional inhibitory concentration index incubated for 24 hrs in presence of vancomycin by checkerboard assay; summary of the method: as §1
[23] = tested on: Pseudomonas aeruginosa; test: Synergistic antibacterial activity against Pseudomonas aeruginosa ATCC […] fractional inhibitory concentration index incubated for 24 hrs in presence of daptomycin by checkerboard assay
[24] = tested on: Escherichia coli; test: Synergistic antibacterial activity against Escherichia coli ATCC 25922 assessed as fractional inhibitory concentration incubated for 24 hrs in presence of tetracycline by checkerboard assay; summary of the method: as §2
[25] = tested on: Klebsiella pneumoniae; test: Synergistic antibacterial activity against Klebsiella pneumoniae ATCC BAA-1705 assessed as fractional inhibitory concentration incubated for 24 hrs in presence of tetracycline by checkerboard assay; summary of the method: as §2
[26] = tested on: Staphylococcus aureus; test: Synergistic antibacterial activity against methicillin resistant Staphylococcus aureus ATCC BAA-1556 assessed as fractional inhibitory concentration incubated for 24 hrs in presence of clindamycin by checkerboard assay; summary of the method: as §1
[27] = tested on: Escherichia coli; test: Synergistic antibacterial activity against Escherichia coli ATCC 25922 assessed as fractional inhibitory concentration incubated for 24 hrs in presence of clindamycin by checkerboard assay; summary of the method: as §2
[28] = tested on: Klebsiella pneumoniae; test: Synergistic antibacterial activity against Klebsiella pneumoniae ATCC BAA-1705 fractional inhibitory concentration incubated for 24 hrs in presence of clindamycin by checkerboard assay; summary of the method: as §2
[29] = tested on: Pseudomonas aeruginosa; test: Synergistic antibacterial activity against Pseudomonas aeruginosa ATCC […] fractional inhibitory concentration incubated for 24 hrs in presence of kanamycin by checkerboard assay; summary of the method: as §1
[30] = tested on: Escherichia coli; test: Synergistic antibacterial activity against Escherichia coli ATCC 25922 fractional inhibitory concentration incubated for 24 hrs in presence of levofloxacin by checkerboard assay; summary of the method: as §2
[31] = tested on: Escherichia coli; test: Synergistic antibacterial activity against Escherichia coli ATCC 25922 fractional inhibitory concentration incubated for 24 hrs in presence of polymyxin B by checkerboard assay; summary of the method: as §2
[32] = tested on: Klebsiella pneumoniae; test: Synergistic antibacterial activity against Klebsiella pneumoniae ATCC BAA-1705 fractional inhibitory concentration incubated for 24 hrs in presence of polymyxin B by checkerboard assay; summary of the method: as §2
[33] = tested on: Pseudomonas aeruginosa; test: Synergistic antibacterial activity against Pseudomonas aeruginosa ATCC […] fractional inhibitory concentration incubated for 24 hrs in presence of metronidazole by checkerboard assay
[34] = tested on: Pseudomonas aeruginosa; test: Synergistic antibacterial activity against Pseudomonas aeruginosa ATCC […] fractional inhibitory concentration incubated for 24 hrs in presence of meropenem by checkerboard assay
[35] = tested on: Staphylococcus aureus; test: Synergistic antibacterial activity against methicillin resistant Staphylococcus aureus ATCC BAA-1556 fractional inhibitory concentration incubated for 24 hrs in presence of vancomycin by checkerboard assay; summary of the method: as §1
[36] = tested on: Escherichia coli; test: Synergistic antibacterial activity against Escherichia coli ATCC 25922 fractional inhibitory concentration incubated for 24 hrs in presence of vancomycin by checkerboard assay; summary of the method: as §2
[37] = tested on: Klebsiella pneumoniae; test: Synergistic antibacterial activity against Klebsiella pneumoniae ATCC BAA-1705 fractional inhibitory concentration incubated for 24 hrs in presence of daptomycin by checkerboard assay; summary of the method: as §2

SMILES	MIC [1]	MIC [2]	MIC [3]	MIC [4]	MIC [5]	FIC [6]	fractional inhibitory concentration index (FICI) [7]	fractional inhibitory concentration index (FICI) [8]	fractional inhibitory concentration index (FICI) [9]	fractional inhibitory concentration index (FICI) [10]	fractional inhibitory concentration index (FICI) [11]	fractional inhibitory concentration index (FICI) [12]	fractional inhibitory concentration index (FICI) [13]	fractional inhibitory concentration index (FICI) [14]	fractional inhibitory concentration index (FICI) [15]	fractional inhibitory concentration index (FICI) [16]	fractional inhibitory concentration index (FICI) [17]	fractional inhibitory concentration index (FICI) [18]	fractional inhibitory concentration index (FICI) [19]	fractional inhibitory concentration index (FICI) [20]	also measured
N=C(N)NCCC[C@@H]1NC(=O)[C@H](CCCNC(=N)N)NC(=O)[C@H](CCCNC(=N)N)NC(=O)[C@H](Cc2c[nH]c3ccccc23)NC(=O)[C@H](Cc2c[nH]c3ccccc23)NC(=O)[C@H](Cc2c[nH]c3ccccc23)NC(=O)[C@H](Cc2c[nH]c3ccccc23)NC(=O)[C@H](CCCNC(=N)N)NC(=O)[C@H](CCCNC(=N)N)NC1=O	0.0625 µg/mL	1 µg/mL	0.125 µg/mL	0.125 µg/mL	0.125 µg/mL	0.125	0.375	0.499	0.266	0.313	0.254	0.281	0.5	0.375	0.375	0.375	0.5	0.281	0.375	0.313	fractional inhibitory concentration index (FICI) [21]: 0.531; fractional inhibitory concentration index (FICI) [22]: 0.563; fractional inhibitory concentration index (FICI) [23]: 0.313; FIC [24]: 0.125; FIC [25]: 0.125; FIC [26]: 0.249; FIC [27]: 0.063; FIC [28]: 0.0039; FIC [29]: 0.0313; FIC [30]: 0.125; FIC [31]: 0.125; FIC [32]: 0.125; FIC [33]: 0.25; FIC [34]: 0.125; FIC [35]: 0.5; FIC [36]: 0.0313; FIC [37]: 0.0156
N=C(N)NCCC[C@@H]1NC(=O)[C@H](CCCNC(=N)N)NC(=O)[C@H](CCCNC(=N)N)NC(=O)[C@H](CCCNC(=N)N)NC(=O)[C@H](Cc2c[nH]c3ccccc23)NC(=O)[C@H](Cc2c[nH]c3ccccc23)NC(=O)[C@H](Cc2c[nH]c3ccccc23)NC(=O)[C@H](Cc2c[nH]c3ccccc23)NC(=O)[C@H](CCCNC(=N)N)NC(=O)[C@H](CCCNC(=N)N)NC1=O (cyclo(RRRRRRWWWW))	0.0625 µg/mL	0.5 µg/mL	0.125 µg/mL	0.125 µg/mL	0.25 µg/mL	0.25	0.5	0.498	0.516	0.313	0.266	0.266	0.375	0.5	0.375	0.281	0.375	0.313	0.5	0.531	fractional inhibitory concentration index (FICI) [21]: 0.563; fractional inhibitory concentration index (FICI) [22]: 0.313; fractional inhibitory concentration index (FICI) [23]: 0.516; FIC [24]: 0.063; FIC [25]: 0.125; FIC [26]: 0.248; FIC [27]: 0.063; FIC [28]: 0.016; FIC [29]: 0.0156; FIC [30]: 0.125; FIC [31]: 0.063; FIC [32]: 0.031; FIC [33]: 0.125; FIC [34]: 0.25; FIC [35]: 0.25; FIC [36]: 0.063; FIC [37]: 0.125
